Test results taken from ChEMBL document CHEMBL1137943, “Synthesis and antibacterial activity of O-substituted nocathiacin I derivatives” (Bioorg Med Chem Lett, 2004).
Values after ≈ are worked out from the molar mass of the structure shown.

Tests used:
[1] = Equilibrium water solubility was determined with amorphous powders at pH 6.9; type: ADME
[2] = test system: Mus musculus; test: Dose (sc) required against Staphylococcus aureus infected mice; type: functional; conditions: read-out: PD50
Outline: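 Adult female ICR mice infected ip with 5–6 × 10^6 CFU of S. aureus A15090 in 7% hog gastric mucin. Drug in 10% DMSO/5% Tween 80/85% water given sc twice, at 1 and 4 h post-infection. Survival followed for 8 days; 10 mice per group, at least three doses. PD50 (mg/kg) by Spearman–Karber estimator.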

[3] = test system: Streptococcus pneumoniae; test: Minimum concentration required to inhibit visible growth of penicillin-resistant Streptococcus pneumoniae A28272; type: functional
Outline: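 Serial microbroth dilution in 50% Mueller–Hinton/50% Todd–Hewitt medium; final inoculum about 5 × 10^5 CFU/well; incubated at 35 °C for 18 h in ambient air. MIC is the lowest drug concentration preventing visible growth.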

[4] = test system: Staphylococcus aureus; test: Minimum concentration required to inhibit visible growth of methicillin-sensitive Staphylococcus aureus A15090; type: functional
Outline: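 Serial microbroth dilution in Mueller–Hinton medium; final inoculum about 5 × 10^5 CFU/well; incubated at 35 °C for 18 h in ambient air. MIC is the lowest drug concentration preventing visible bacterial growth.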

[5] = test system: Enterococcus faecalis; test: Minimum concentration required to inhibit visible growth of Enterococcus faecalis A20688
[6] = Equilibrium water solubility was determined with amorphous powders at pH 8.4; type: ADME
[7] = test system: Mus musculus; test: Dose (iv) required against Staphylococcus aureus infected mice; type: functional; conditions: read-out: PD50
[8] = Equilibrium water solubility was determined with amorphous powders at pH 3; type: ADME
[9] = Equilibrium water solubility was determined with amorphous powders at pH 3.5; type: ADME
[10] = Equilibrium water solubility was determined with amorphous powders at pH 8.5; type: ADME
[11] = Equilibrium water solubility was determined with amorphous powders at pH 7.1; type: ADME
[12] = Equilibrium water solubility was determined with amorphous powders at pH 8.2; type: ADME
[13] = Equilibrium water solubility was determined with amorphous powders at pH 4; type: ADME

C=C(NC(=O)c1csc(-c2nc3c(cc2O)-c2nc(cs2)C(=O)NC(C(C)O)C(=O)N/C(=C(\C)OC)c2nc(cs2)C(=O)NC2c4nc(cs4)C(=O)NC(COC(=O)c4c5c6c(cccc6n4OP(=O)(O)OCCCl)COC(=O)C(OC4CC(C)(O)C(N(C)C)C(C)O4)C2OC5)c2nc-3cs2)n1)C(N)=O (stereo not drawn)
solubility thermodynamic [1]: 530 µg/mL (≈ 335 µM) | ED50 [2]: > 10 mg/kg | MIC [3]: 0.03 µg/mL (≈ 0.019 µM) | MIC [4]: 0.25 µg/mL (≈ 0.158 µM) | MIC [5]: 0.5 µg/mL (≈ 0.316 µM)

C=C(NC(=O)c1csc(-c2nc3c(cc2OP([O-])OC)-c2nc(cs2)C(=O)NC(C(C)O)C(=O)N/C(=C(\C)OC)c2nc(cs2)C(=O)NC2c4nc(cs4)C(=O)NC(COC(=O)c4c5c6c(cccc6n4O)COC(=O)C(OC4CC(C)(O)C(N(C)C)C(C)O4)C2OC5)c2nc-3cs2)n1)C(N)=O.[Na+] (stereo not drawn)
solubility thermodynamic [6]: > 2200 µg/mL | ED50 [7]: 0.26 mg/kg | MIC [3]: 0.06 µg/mL | MIC [4]: 0.125 µg/mL | MIC [5]: 0.25 µg/mL

C=C(NC(=O)c1csc(-c2nc3c(cc2O)-c2nc(cs2)C(=O)NC(C(C)O)C(=O)N/C(=C(\C)OC)c2nc(cs2)C(=O)NC2c4nc(cs4)C(=O)NC(COC(=O)c4c5c6c(cccc6n4OC(=O)NCCCN4CCN(C)CC4)COC(=O)C(OC4CC(C)(O)C(N(C)C)C(C)O4)C2OC5)c2nc-3cs2)n1)C(N)=O (stereo not drawn)
solubility thermodynamic [8]: > 2300 µg/mL | MIC [3]: 0.0005 µg/mL (≈ 0.000308 µM) | MIC [4]: 0.003 µg/mL (≈ 0.00185 µM) | MIC [5]: 0.003 µg/mL (≈ 0.00185 µM)

C=C(NC(=O)c1csc(-c2nc3c(cc2O)-c2nc(cs2)C(=O)NC(C(C)O)C(=O)N/C(=C(\C)OC)c2nc(cs2)C(=O)NC2c4nc(cs4)C(=O)NC(COC(=O)c4c5c6c(cccc6n4OC(=O)NCCOCCOCCOCCOCCOCCO)COC(=O)C(OC4CC(C)(O)C(N(C)C)C(C)O4)C2OC5)c2nc-3cs2)n1)C(N)=O (stereo not drawn)
solubility thermodynamic [9]: > 2100 µg/mL | ED50 [2]: 0.78 mg/kg | MIC [3]: 0.003 µg/mL (≈ 0.00172 µM) | MIC [4]: 0.06 µg/mL (≈ 0.0344 µM) | MIC [5]: 0.06 µg/mL (≈ 0.0344 µM)

C=C(NC(=O)c1csc(-c2nc3c(cc2O)-c2nc(cs2)C(=O)NC(C(C)O)C(=O)N/C(=C(\C)OC)c2nc(cs2)C(=O)NC2c4nc(cs4)C(=O)NC(COC(=O)c4c5c6c(cccc6n4OC(=O)NCCCC)COC(=O)C(OC4CC(C)(O)C(N(C)C)C(C)O4)C2OC5)c2nc-3cs2)n1)C(N)=O (stereo not drawn)
MIC [3]: 0.007 µg/mL (≈ 0.00456 µM) | MIC [4]: 0.001 µg/mL (≈ 0.000651 µM) | MIC [5]: 0.03 µg/mL (≈ 0.0195 µM)

C=C(NC(=O)c1csc(-c2nc3c(cc2OP(=O)(O)OCCCl)-c2nc(cs2)C(=O)NC(C(C)O)C(=O)N/C(=C(\C)OC)c2nc(cs2)C(=O)NC2c4nc(cs4)C(=O)NC(COC(=O)c4c5c6c(cccc6n4OP(=O)(O)OCCCl)COC(=O)C(OC4CC(C)(O)C(N(C)C)C(C)O4)C2OC5)c2nc-3cs2)n1)C(N)=O (stereo not drawn)
MIC [3]: 0.5 µg/mL (≈ 0.29 µM) | MIC [4]: 4 µg/mL (≈ 2.32 µM) | MIC [5]: 4 µg/mL (≈ 2.32 µM)

C=C(NC(=O)c1csc(-c2nc3c(cc2OP(=O)(O)OCCCl)-c2nc(cs2)C(=O)NC(C(C)O)C(=O)N/C(=C(\C)OC)c2nc(cs2)C(=O)NC2c4nc(cs4)C(=O)NC(COC(=O)c4c5c6c(cccc6n4O)COC(=O)C(OC4CC(C)(O)C(N(C)C)C(C)O4)C2OC5)c2nc-3cs2)n1)C(N)=O (stereo not drawn)
MIC [3]: 0.03 µg/mL (≈ 0.019 µM) | MIC [4]: 1 µg/mL (≈ 0.633 µM) | MIC [5]: 1 µg/mL (≈ 0.633 µM)

C=C(NC(=O)c1csc(-c2nc3c(cc2O)-c2nc(cs2)C(=O)NC(C(C)O)C(=O)N/C(=C(\C)OC)c2nc(cs2)C(=O)NC2c4nc(cs4)C(=O)NC(COC(=O)c4c5c6c(cccc6n4OC(=O)NC)COC(=O)C(OC4CC(C)(O)C(N(C)C)C(C)O4)C2OC5)c2nc-3cs2)n1)C(N)=O (stereo not drawn)
MIC [3]: 0.001 µg/mL (≈ 0.000669 µM) | MIC [4]: 0.125 µg/mL (≈ 0.0836 µM) | MIC [5]: 0.06 µg/mL (≈ 0.0401 µM)

C=C(NC(=O)c1csc(-c2nc3c(cc2OP([O-])OC)-c2nc(cs2)C(=O)NC(C(C)O)C(=O)N/C(=C(\C)OC)c2nc(cs2)C(=O)NC2c4nc(cs4)C(=O)NC(COC(=O)c4c5c6c(cccc6n4OP([O-])OC)COC(=O)C(OC4CC(C)(O)C(N(C)C)C(C)O4)C2OC5)c2nc-3cs2)n1)C(N)=O.[Na+].[Na+] (stereo not drawn)
solubility thermodynamic [10]: > 10000 µg/mL | ED50 [7]: 5.9 mg/kg | MIC [3]: 0.003 µg/mL | MIC [4]: 0.25 µg/mL | MIC [5]: 0.25 µg/mL

C=C(NC(=O)c1csc(-c2nc3c(cc2O)-c2nc(cs2)C(=O)NC(C(C)O)C(=O)N/C(=C(\C)OC)c2nc(cs2)C(=O)NC2c4nc(cs4)C(=O)NC(COC(=O)c4c5c6c(cccc6n4OC(=O)N(C)CCO)COC(=O)C(OC4CC(C)(O)C(N(C)C)C(C)O4)C2OC5)c2nc-3cs2)n1)C(N)=O (stereo not drawn)
solubility thermodynamic [11]: 3 µg/mL (≈ 1.95 µM) | MIC [3]: 0.0005 µg/mL (≈ 0.000325 µM) | MIC [4]: 0.03 µg/mL (≈ 0.0195 µM) | MIC [5]: 0.03 µg/mL (≈ 0.0195 µM)

C=C(NC(=O)c1csc(-c2nc3c(cc2O)-c2nc(cs2)C(=O)NC(C(C)O)C(=O)N/C(=C(\C)OC)c2nc(cs2)C(=O)NC2c4nc(cs4)C(=O)NC(COC(=O)c4c5c6c(cccc6n4OC(=O)NCCOCCOCCOCCOC)COC(=O)C(OC4CC(C)(O)C(N(C)C)C(C)O4)C2OC5)c2nc-3cs2)n1)C(N)=O (stereo not drawn)
MIC [3]: 0.015 µg/mL (≈ 0.00898 µM) | MIC [4]: 0.125 µg/mL (≈ 0.0748 µM) | MIC [5]: 0.125 µg/mL (≈ 0.0748 µM)

C=C(NC(=O)c1csc(-c2nc3c(cc2O)-c2nc(cs2)C(=O)NC(C(C)O)C(=O)N/C(=C(\C)OC)c2nc(cs2)C(=O)NC2c4nc(cs4)C(=O)NC(COC(=O)c4c5c6c(cccc6n4OP([O-])OC)COC(=O)C(OC4CC(C)(O)C(N(C)C)C(C)O4)C2OC5)c2nc-3cs2)n1)C(N)=O.[Na+] (stereo not drawn)
solubility thermodynamic [12]: 5600 µg/mL | ED50 [7]: 1.6 mg/kg | MIC [3]: 0.007 µg/mL | MIC [4]: 0.125 µg/mL | MIC [5]: 0.25 µg/mL

C=C(NC(=O)c1csc(-c2nc3c(cc2O)-c2nc(cs2)C(=O)N[C@@H]([C@@H](C)O)C(=O)N/C(=C(\C)OC)c2nc(cs2)C(=O)N[C@@H]2c4nc(cs4)C(=O)N[C@@H](COC(=O)c4c5c6c(cccc6n4O)COC(=O)[C@@H](O[C@H]4C[C@](C)(O)[C@H](N(C)C)[C@H](C)O4)[C@H]2OC5)c2nc-3cs2)n1)C(N)=O [MJ347-81F4 A]
solubility thermodynamic [13]: 340 µg/mL (≈ 237 µM) | ED50 [7]: 0.2 mg/kg | MIC [3]: 0.002 µg/mL (≈ 0.00139 µM) | MIC [4]: 0.007 µg/mL (≈ 0.00487 µM) | MIC [5]: 0.03 µg/mL (≈ 0.0209 µM)
